Assay outcomes as filed in PubChem BioAssay.
TRPN1 ag: activates the zebrafish TRPN1 channel; HEK293 zebrafish TRPN1-YFP, Fluo-8 calcium fluorescence; 100% = response to 87 µM carbachol; activation, % at 3 µM; 0.18% of 220,000 active;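 active = activation above its plate's cutoff, the mean activation of test wells on that plate plus 3 SD, cut at about 19% in these data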;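 note: 0% = DMSO alone and 100% = 87 µM carbachol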
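Material: zebrafish TRPN1-YFP in HEK293 cells; Doses: single test compound dose, 3 µM nominal, 0.3% DMSO; Timing: dye loading 1 h at 37 °C, then 30 min room temperature; Technique: intracellular calcium fluorescence with Fluo-8; Benchmarks: high carbachol 87 µM, low DMSO alone.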
OX1R antag-1: antagonists of human orexin 1 receptor; CHO/OX1R cells, Fluo-8 calcium fluorescence, orexin A; AID 434989; O43613; inhibition, % at 5 µM; 0.43% of 330,000 active;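 active = inhibition above its plate's threshold, mean inhibition of all tested compounds on the plate plus 3 SD, cut at about 37% in these data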;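 note: 0% = orexin A challenge wells and 100% = SB-334867-A antagonist wells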
CHO parental Ca: counter-screen: ATP calcium response change in parental CHO cells. AID 463079. 0.63% of 330,000 active. parental CHO-K1, ATP-induced calcium, Fluo-8 fluorescence. inhibition, % at 5.6 µM;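 active = inhibition above that plate's mean sample inhibition plus 3 SD, cut at about 26% in these data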;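 note: 0% = ATP-challenged DMSO wells and 100% = DMSO wells without ATP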
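material = parental CHO cells | also added = ATP as calcium-mobilizing challenge | dosing = single point at 5.6 µM | detection = intracellular calcium via Fluo-8 no-wash fluorescent dye | read-out = % inhibition | benchmarks = low control ATP plus DMSO, high control DMSO only | repeats = one well per compound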
OX1R antag-2: antagonists of human orexin 1 receptor (OX1R); inhibition, % at 6.6 µM; 1.8% of 330,000 active; AID 485270; OX1R-expressing cells, FRET antagonist read-out; O43613; in the data active = inhibition mostly above about 38%, no sharp cut-off; inactive = mostly below about 40%;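 note: 0% = agonist challenge alone and 100% = reference antagonist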
TRPML3 ag: human mucolipin-3 channel agonism; Q8TDD5; HEK293 TRPML3-YFP, Fluo-8 calcium fluorescence; 100% = the carbachol control signal; activation, % at 3 µM; 0.29% of 220,000 active;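 active = activation above its plate's cutoff, the mean activation of the plate's test wells plus 3 SD, cut at about 12% in these data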;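 note: 0% = DMSO only wells and 100% = carbachol wells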
Target sequence (Q8TDD5 whole entry, looked up): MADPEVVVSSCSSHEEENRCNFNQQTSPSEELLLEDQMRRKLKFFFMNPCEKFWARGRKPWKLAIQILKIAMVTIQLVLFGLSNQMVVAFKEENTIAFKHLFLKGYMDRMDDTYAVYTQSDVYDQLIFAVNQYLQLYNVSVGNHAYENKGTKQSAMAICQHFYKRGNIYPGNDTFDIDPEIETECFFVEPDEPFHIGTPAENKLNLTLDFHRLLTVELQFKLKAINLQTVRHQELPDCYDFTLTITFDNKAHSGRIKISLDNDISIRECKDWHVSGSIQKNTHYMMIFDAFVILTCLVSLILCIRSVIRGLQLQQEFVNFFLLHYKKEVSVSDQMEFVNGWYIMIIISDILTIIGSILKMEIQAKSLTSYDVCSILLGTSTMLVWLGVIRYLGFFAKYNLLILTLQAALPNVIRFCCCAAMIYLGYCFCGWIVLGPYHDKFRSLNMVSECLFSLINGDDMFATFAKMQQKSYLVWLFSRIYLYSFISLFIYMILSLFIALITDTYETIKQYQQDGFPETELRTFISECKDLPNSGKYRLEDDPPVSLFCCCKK
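Test system: HEK293 cells stably carrying human TRPML3-YFP; Doses: single dose, 3 µM final nominal compound, 0.3% DMSO final; Schedule: dye loading 1 h 37 °C then 30 min ambient, 125 s read; Technique: Fluo-8 calcium fluorescence; Benchmarks: high control carbachol 87 µM, low control DMSO.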
The depositor's hits bear a star; / = not tested or not shown. The list is not random: actives were taken first. Their share in the collection is about 2.5%.

SMILES	TRPN1 ag	OX1R antag-1	CHO parental Ca	OX1R antag-2	TRPML3 ag
COc1cccc(NC(=O)Cc2nc(-c3ccccc3)sc2-c2ccc(C)cc2)c1	-0.8	-19.6	-16.1	20.6	-0.5
CCCCn1c(=O)nc2n(-c3ccc(C)cc3)c3ccccc3cc-2c1=O	-0.6	-27.4	-18.1	27.2	-0.3
O=C(NCc1ccco1)c1cc(-c2ccccc2)nc2ccccc12	1.7	-30.4	-25.0	41.6	1.7
COc1cccc(C(=O)Nc2ccc(-c3nc4ccccc4o3)c(O)c2)c1	1.3	11.4	-7.7	9.6	1.2
CSc1ccc(CN(C)C(=O)C(Cc2ccccc2)NC(=O)c2ccccc2)cc1 (stereo not given)	/	-0.9	-22.9	69.7*	/
Cc1cc(S(=O)(=O)NCc2ccccc2)ccc1OCC(=O)NCc1ccccn1	/	-5.7	2.4	25.8	/
Cc1ccc2c(c1)-c1c(cnn1CC(=O)N(Cc1ccco1)C1CCCCC1)CO2	-1.4	-13.2	-12.3	52.2*	1.0
COc1ccccc1C(=O)Nc1cccc2c1CCCC2	/	-4.5	-18.8	27.4*	/
CCN(CC)S(=O)(=O)c1cc([N+](=O)[O-])ccc1NNC(=O)Nc1ccc(Cl)c(Cl)c1	4.0	24.8	37.7*	63.0	1.3
CCn1c(SCC(=O)Nc2cc(C)on2)nc2c(c1=O)SCC2	/	-22.2	-6.1	4.4	/
COCCNC(=O)/C(C#N)=C/c1ccc(N2CCOCC2)o1	4.9	4.7	5.4	61.9	2.2
O=C1NC(=Nc2ccc(O)cc2)S/C1=C\C=C\c1ccco1	0.2	-24.7	-8.7	7.6	-0.1
O=C(CN1C(=O)NC(c2ccccc2)(c2ccccc2)C1=O)NCc1ccc(F)cc1	/	21.4	-20.9	40.5*	/
O=C(Cn1cnc2ccccc2c1=O)Nc1nnc(SCc2ccc(Cl)cc2)s1	0.7	-2.5	-5.3	7.3	-0.8
O=C(Nc1ccc2ccccc2c1)c1cnccn1	0.8	13.7	-13.4	2.3	0.4
O=C(COCc1ccccc1)N[C@@H](Cc1ccc(O)cc1)C(=O)O	-0.6	-14.8	-4.0	4.0	0.2
CCOCCCn1c(=N)c(C(=O)NCCN2CCOCC2)cc2c(=O)n3cccc(C)c3nc21	1.6	-17.5	-6.3	56.6*	1.2
COC(=O)c1sccc1NC(=O)Nc1cccc(C)c1	-1.3	-26.1	-29.4	34.8	-0.6
C1=C(CCNc2ncnc3c2[nH]c2ccccc23)CCCC1	20.9*	16.3	68.9*	45.6	7.7
C=CCn1c(SCC(=O)Nc2cccc3ccccc23)nnc1-c1cnccn1	-2.0	-30.1	-20.5	6.2	-0.2
CCCn1c(SCC(=O)Nc2ccccc2-c2ccccc2)nnc1-c1ccoc1C	-2.8	-12.4	-9.0	58.9*	-0.5
COc1cc(NC(=O)CSc2ccc(-c3ccccn3)nn2)cc(OC)c1	/	2.3	-15.5	60.2*	/
COc1cc(NC(=O)c2cc3cccc(OC)c3o2)cc(C(=O)Nc2cccc(C(F)(F)F)c2)c1	/	24.3	41.9*	12.5	/
FC(F)(F)c1nnc(N2CCN(c3ccc(Cl)cc3)CC2)s1	2.1	-5.0	-11.8	5.6	-0.2
Cc1ccc(CS(=O)(=O)c2ncc(Cl)c(C(=O)Nc3ccc(OC(F)F)cc3)n2)cc1	/	51.0*	59.1*	24.6	/
SMILES	TRPN1 ag	OX1R antag-1	CHO parental Ca	OX1R antag-2	TRPML3 ag
CCNC(=O)c1cc2c(=O)n3cccc(C)c3nc2n(Cc2ccc(C)cc2)c1=N	-1.0	-28.5	5.7	52.1	0.8
Cc1ccc(NC(=O)CSC2=NN3CCCC(=O)N=C3S2)cc1Cl	/	-4.1	7.1	28.1	/
COc1ccc(CC2=C(O)c3ccccc3C(=O)C2=O)cc1	/	-0.9	-3.8	33.6	/
O=C(Nc1nccs1)C1CCCN1S(=O)(=O)c1ccc(Cl)cc1 (stereo not given)	1.5	4.8	-16.9	22.9	0.0
COc1ccc(CCNC(=O)CSc2ccc3ccccc3c2)cc1OC	1.1	-3.3	-25.1	63.7*	-0.3
O=C(COC(=O)c1cc[n+]([O-])cc1)Nc1cc([N+](=O)[O-])ccc1Cl	/	-9.5	-13.9	57.2*	/
Oc1ccc(N=Nc2ccc3c(c2)OCCO3)c2ncccc12	-2.4	50.5*	50.8*	19.0	-1.7
Cc1ccccc1NC(=O)C(C)OC(=O)CNS(=O)(=O)c1ccc(C#N)cc1 (stereo not given)	/	-16.6	-9.0	13.2	/
Cc1ccc(S(=O)(=O)N2CCC(NC(=O)c3ccccc3)CC2)cc1	1.7	-5.0	8.0	18.3	-0.1
O=C1COc2ccc(S(=O)(=O)CCC(=O)N3CCN(c4ccccc4)CC3)cc2N1	/	-17.8	-14.6	7.7	/
CCCCNC(=O)c1ccccc1SCC(=O)NC1CCCCCCC1	/	-16.1	-23.1	28.7	/
COc1ccc(OC)c2sc(N3CCN(C(=O)c4ccc([N+](=O)[O-])s4)CC3)nc12	/	1.1	4.1	46.3*	/
O=C(Nc1cc(Sc2ccccn2)cc([N+](=O)[O-])c1)c1ccc([N+](=O)[O-])cc1	0.9	44.3*	40.8*	22.1	0.2
CCOc1ccc(OCC)c(NC(=O)c2nnn(CC(=O)Nc3cc(C)cc(C)c3)c2N)c1	/	8.5	10.1	31.3	/
Cc1ccc(C)c(N2CCN(C(=O)c3ccc(CS(=O)Cc4cccc(Cl)c4)o3)CC2)c1 (stereo not given)	/	-27.5	-0.7	8.1	/
CCC(C)NC(=O)C1CCC(CNS(=O)(=O)c2cccc3nsnc23)CC1 (stereo not given)	/	-8.2	-9.7	49.7*	/
COc1ccccc1C(=O)Nc1nc(-c2ccc3c(c2)OCCO3)cs1	3.2	-43.0	-10.8	46.8*	0.5
O=C1OC[C@@H]2CCCN2C(=O)[C@@H](CC(=O)N(CCO)Cc2ccccc2)C/C=C\C[C@H]1Cc1ccc(F)cc1	/	1.9	-18.1	2.4	/
O=C(COc1ccc(-n2cnnn2)cc1)Nc1ccc(F)c(F)c1F	/	-73.3	30.0*	1.8	/
O=C(CNC(=O)c1cc(Cl)cc([N+](=O)[O-])c1)OCC(=O)N1CCCCC1	/	-6.5	-16.8	40.9*	/
Cc1nc2c(ccc3c([N+](=O)[O-])cccc32)c(C)c1C	-0.4	-0.3	-4.8	18.7	0.1
Nc1cc(C(=O)N/N=C/c2cccc([N+](=O)[O-])c2)n[nH]c1=O	0.7	-7.5	-2.1	51.7*	0.5
O=C(Nc1ccc(F)cc1)Nc1cccc(Br)c1	/	61.4*	75.8*	57.6*	/
COC(=O)N/N=C/c1ccc([N+](=O)[O-])o1	0.5	-13.2	-7.1	55.8*	0.2
Cc1cc(C)nc(NC(=O)c2ccc([N+](=O)[O-])c(C)c2)n1	/	-12.7	-2.8	14.3	/
Cc1cc([N+](=O)[O-])c2c(c1C)C1C=CCC1C(c1ccccn1)N2 (stereo not given)	-2.8	1.0	-9.2	8.3	-0.5
Cc1ccnc(NC(=O)COc2ccc3oc4c(c3c2)CCCC4)c1	0.1	7.5	-32.7	54.5*	-0.5
